Data from ChEMBL document CHEMBL1142013, “Tryptamine and homotryptamine-based sulfonamides as potent and selective inhibitors of 15-lipoxygenase” (Bioorg Med Chem Lett, 2005).

target: T1, Polyunsaturated fatty acid lipoxygenase ALOX15 (Oryctolagus cuniculus, UniProt P12530); assay: Inhibitory concentration against rabbit reticulocyte 15-lipoxygenase with substrate arachidonic acid
T1 sequence (P12530 whole entry): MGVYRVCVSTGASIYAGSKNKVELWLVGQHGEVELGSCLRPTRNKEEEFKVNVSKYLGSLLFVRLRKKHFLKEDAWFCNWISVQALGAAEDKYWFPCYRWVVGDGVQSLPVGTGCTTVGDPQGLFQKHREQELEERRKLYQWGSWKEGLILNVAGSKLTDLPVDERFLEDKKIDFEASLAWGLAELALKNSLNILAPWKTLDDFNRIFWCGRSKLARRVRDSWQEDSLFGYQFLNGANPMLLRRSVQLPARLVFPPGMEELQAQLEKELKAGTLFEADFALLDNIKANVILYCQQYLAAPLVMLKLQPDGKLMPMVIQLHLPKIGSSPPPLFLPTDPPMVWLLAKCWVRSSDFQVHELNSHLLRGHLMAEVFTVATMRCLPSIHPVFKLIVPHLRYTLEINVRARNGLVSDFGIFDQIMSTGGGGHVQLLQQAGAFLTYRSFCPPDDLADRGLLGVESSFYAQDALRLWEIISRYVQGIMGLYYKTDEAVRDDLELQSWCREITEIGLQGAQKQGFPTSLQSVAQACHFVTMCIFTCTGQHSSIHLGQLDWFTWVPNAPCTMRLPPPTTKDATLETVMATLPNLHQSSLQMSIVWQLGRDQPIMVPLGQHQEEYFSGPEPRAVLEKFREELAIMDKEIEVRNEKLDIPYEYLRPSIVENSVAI
In short: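 Purified rabbit reticulocyte 15-LO, isolated from phenylhydrazine-treated rabbits, with arachidonic acid as the substrate. IC50 comes from a colorimetric read-out in which the 15-HPETE product oxidizes Fe²⁺ under mildly acidic conditions. Many values were also verified by the spectrophotometric diene-formation rate (A₂₃₄).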

Row | IC50 [µM] | Structure (SMILES)
1 | 0.071 | CCCCCc1ccc(S(=O)(=O)NCCc2c(-c3ccc4oc5ccccc5c4c3)[nH]c3ccccc23)cc1
2 | 0.472 | CCCCCc1ccc(S(=O)(=O)NCCc2c[nH]c3cc(C(=O)OC)ccc23)cc1
3 | 4 | CCCCc1ccc(S(=O)(=O)NCCc2c[nH]c3ccccc23)cc1
4 | 1.42 | CCCCCc1ccc(S(=O)(=O)NCCc2c(-c3cc4ccccc4o3)n(C)c3ccccc23)cc1
5 | 0.161 | O=S(=O)(NCCc1c(-c2cc3ccccc3o2)[nH]c2ccccc12)c1ccc(Br)cc1
6 | 3.2 | CCCc1ccc(S(=O)(=O)NCCc2c[nH]c3ccccc23)cc1
7 | 0.112 | CCCCNC(=O)c1ccc(S(=O)(=O)NCCc2c(-c3cc4ccccc4o3)[nH]c3ccccc23)cc1
8 | 4.05 | CN(CCO)C(=O)c1ccc(S(=O)(=O)NCCc2c(-c3cc4ccccc4o3)[nH]c3ccccc23)cc1
9 | 0.05 | CCCCCc1ccc(S(=O)(=O)NCCc2c(-c3cnc4ccccc4c3)[nH]c3ccccc23)cc1
10 | 1.09 | COc1ccc(-c2ccc(S(=O)(=O)NCCc3c[nH]c4ccccc34)cc2)cc1
11 | 0.017 | O=S(=O)(NCCCc1c(-c2cc3ccccc3o2)[nH]c2ccccc12)c1ccc(-c2ccccc2)cc1
12 | 0.132 | CCCCCc1ccc(S(=O)(=O)NCCc2c(-c3ccc(C(F)(F)F)cc3)[nH]c3ccccc23)cc1
13 | 0.14 | CC(C)c1ccc(-c2ccc(S(=O)(=O)NCCc3c[nH]c4ccccc34)cc2)cc1
14 | 1.02 | CCCCCc1ccc(S(=O)(=O)NCCc2c[nH]c3ccccc23)cc1
15 | 0.034 | O=C(NC1CCCCC1)c1ccc(S(=O)(=O)NCCc2c(-c3cc4ccccc4o3)[nH]c3ccccc23)cc1
16 | 0.179 | O=S(=O)(NCCc1c(-c2cc3ccccc3o2)[nH]c2ccccc12)c1ccc(-c2ccncc2)cc1
17 | 0.32 | Cc1cccc(-c2ccc(S(=O)(=O)NCCc3c[nH]c4ccccc34)cc2)c1
18 | 0.47 | Cc1ccc(-c2ccc(S(=O)(=O)NCCc3c[nH]c4ccccc34)cc2)cc1
19 | 3.9 | CCCCCc1ccc(S(=O)(=O)NCCc2c[nH]c3ccc(C)cc23)cc1

Row | IC50 [µM] | Structure (SMILES)
20 | 4.2 | O=S(=O)(NCCc1c[nH]c2ccccc12)c1ccc(-c2ccccc2)cc1
21 | 0.2 | CCCCc1ccc(-c2ccc(S(=O)(=O)NCCc3c[nH]c4ccccc34)cc2)cc1
22 | 3.3 | CCCCCc1ccc(S(=O)(=O)NCCc2c[nH]c3c(C)cccc23)cc1
23 | 0.47 | CCc1ccc(-c2ccc(S(=O)(=O)NCCc3c[nH]c4ccccc34)cc2)cc1
24 | 0.051 | O=C(Nc1ccccc1)c1ccc(S(=O)(=O)NCCc2c(-c3cc4ccccc4o3)[nH]c3ccccc23)cc1
25 | 0.058 | CCCCCc1ccc(S(=O)(=O)NCCc2c(-c3cccc(C)c3)[nH]c3ccccc23)cc1
26 | 6.3 | CCCCCc1ccc(S(=O)(=O)NCCc2c[nH]c3ccc(F)cc23)cc1
27 | 0.23 | CC(C)(C)c1ccc(-c2ccc(S(=O)(=O)NCCc3c[nH]c4ccccc34)cc2)cc1
28 | 0.46 | Cc1ccccc1-c1ccc(S(=O)(=O)NCCc2c[nH]c3ccccc23)cc1
29 | 0.026 | COc1ccc(NC(=O)c2ccc(S(=O)(=O)NCCc3c(-c4cc5ccccc5o4)[nH]c4ccccc34)cc2)cc1
30 | 0.17 | CC(C)Cc1ccc(-c2ccc(S(=O)(=O)NCCc3c[nH]c4ccccc34)cc2)cc1
31 | 0.78 | COc1ccc(-c2[nH]c3ccccc3c2CCNS(=O)(=O)c2ccc(C)cc2)cc1
32 | 0.382 | CN(C)CCN(C)C(=O)c1ccc(S(=O)(=O)NCCc2c(-c3cc4ccccc4o3)[nH]c3ccccc23)cc1
33 | 2.9 | CCCCCc1ccc(S(=O)(=O)NCCc2c[nH]c3cc(F)ccc23)cc1
34 | 0.132 | CCCCCc1ccc(S(=O)(=O)NCCc2c(-c3cc(OC)ccc3OC)[nH]c3ccccc23)cc1
35 | 0.039 | CCCCCc1ccc(S(=O)(=O)NCCc2c(-c3ccc(OCC)cc3)[nH]c3ccccc23)cc1
36 | 0.247 | COc1ccc(-c2[nH]c3ccccc3c2CCNS(=O)(=O)c2ccc(-c3ccccc3)cc2)cc1
37 | > 30 | CCCCCc1ccc(S(=O)(=O)NCCc2c[nH]c3cc(C(=O)O)ccc23)cc1

Row | Structure (SMILES) | IC50 [µM]
38 | Cc1ccc(S(=O)(=O)NCCc2c[nH]c3ccccc23)cc1 | > 10
39 | CCc1ccc(S(=O)(=O)NCCc2c[nH]c3ccccc23)cc1 | > 10

target: T1, Polyunsaturated fatty acid lipoxygenase ALOX15; assay: Inhibitory concentration against isolated rabbit reticulocyte 15-lipoxygenase measured in the presence of linoleic acid
In short: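 15-LO was purified from reticulocytes of phenylhydrazine-treated rabbits. Linoleic acid was the substrate. In a colorimetric assay, the 13-HPODE product oxidizes Fe²⁺ under mildly acidic conditions, and IC50 is derived from this. Many values were also checked spectrophotometrically by the rate of diene formation (A₂₃₄).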

Row | IC50 [µM] | Structure (SMILES)
40 | 0.3 | CC1=C(CC/C(C)=C/CC/C(C)=C/Cc2cc(O)ccc2O)C(C)(C)CCC1 [JASPAQUINOL]
41 | 0.01 | CCCCCc1ccc(S(=O)(=O)NCCc2c(-c3ccc4oc5ccccc5c4c3)[nH]c3ccccc23)cc1
42 | > 10 | CCCCCc1ccc(S(=O)(=O)N(C)CCc2c[nH]c3ccccc23)cc1
43 | 0.236 | CCCCCc1ccc(S(=O)(=O)NCCc2c[nH]c3cc(C(=O)OC)ccc23)cc1
44 | 3.07 | CCCCc1ccc(S(=O)(=O)NCCc2c[nH]c3ccccc23)cc1
45 | 0.143 | CCCCCc1ccc(S(=O)(=O)NCCc2c(-c3cc4ccccc4o3)n(C)c3ccccc23)cc1
46 | 0.03 | O=S(=O)(NCCc1c(-c2cc3ccccc3o2)[nH]c2ccccc12)c1ccc(Br)cc1
47 | 3.13 | CCCc1ccc(S(=O)(=O)NCCc2c[nH]c3ccccc23)cc1
48 | 0.042 | CCCCNC(=O)c1ccc(S(=O)(=O)NCCc2c(-c3cc4ccccc4o3)[nH]c3ccccc23)cc1
49 | 0.44 | CN(CCO)C(=O)c1ccc(S(=O)(=O)NCCc2c(-c3cc4ccccc4o3)[nH]c3ccccc23)cc1
50 | 0.013 | CCCCCc1ccc(S(=O)(=O)NCCc2c(-c3cnc4ccccc4c3)[nH]c3ccccc23)cc1
51 | 1.5 | COc1ccc(-c2ccc(S(=O)(=O)NCCc3c[nH]c4ccccc34)cc2)cc1
52 | 0.008 | O=S(=O)(NCCCc1c(-c2cc3ccccc3o2)[nH]c2ccccc12)c1ccc(-c2ccccc2)cc1
53 | 0.011 | CCCCCc1ccc(S(=O)(=O)NCCc2c(-c3ccc(C(F)(F)F)cc3)[nH]c3ccccc23)cc1
54 | 0.28 | CC(C)c1ccc(-c2ccc(S(=O)(=O)NCCc3c[nH]c4ccccc34)cc2)cc1
55 | 0.42 | CCCCCc1ccc(S(=O)(=O)NCCc2c[nH]c3ccccc23)cc1
56 | 0.012 | O=C(NC1CCCCC1)c1ccc(S(=O)(=O)NCCc2c(-c3cc4ccccc4o3)[nH]c3ccccc23)cc1
57 | 0.11 | CCCCc1ccc(S(=O)(=O)NCCc2c(-c3ccc(OC)cc3)[nH]c3ccccc23)cc1
58 | 0.047 | O=S(=O)(NCCc1c(-c2cc3ccccc3o2)[nH]c2ccccc12)c1ccc(-c2ccncc2)cc1
59 | 0.45 | Cc1cccc(-c2ccc(S(=O)(=O)NCCc3c[nH]c4ccccc34)cc2)c1

Row | IC50 [µM] | Structure (SMILES)
60 | 3.4 | O=S(=O)(NCCc1c[nH]c2ccccc12)c1ccc(-c2ccccc2)cc1
61 | 0.53 | CCCCc1ccc(-c2ccc(S(=O)(=O)NCCc3c[nH]c4ccccc34)cc2)cc1
62 | 0.26 | CCc1ccc(-c2ccc(S(=O)(=O)NCCc3c[nH]c4ccccc34)cc2)cc1
63 | > 10 | CCCCCc1ccc(S(=O)(=O)N2CCC(c3c[nH]c4ccccc34)C2)cc1 (stereo unspecified)
64 | 0.015 | O=C(Nc1ccccc1)c1ccc(S(=O)(=O)NCCc2c(-c3cc4ccccc4o3)[nH]c3ccccc23)cc1
65 | 0.025 | CCCCCc1ccc(S(=O)(=O)NCCc2c(-c3cccc(C)c3)[nH]c3ccccc23)cc1
66 | 0.27 | CC(C)(C)c1ccc(-c2ccc(S(=O)(=O)NCCc3c[nH]c4ccccc34)cc2)cc1
67 | 0.92 | Cc1ccccc1-c1ccc(S(=O)(=O)NCCc2c[nH]c3ccccc23)cc1
68 | 0.011 | COc1ccc(NC(=O)c2ccc(S(=O)(=O)NCCc3c(-c4cc5ccccc5o4)[nH]c4ccccc34)cc2)cc1
69 | > 10 | COc1ccc(-c2[nH]c3ccccc3c2CCNS(=O)(=O)c2ccc(C(=O)O)cc2)cc1
70 | 3.73 | CN(C)c1cccc2c(S(=O)(=O)NCCc3c[nH]c4ccccc34)cccc12
71 | 1.6 | CCCCCc1ccc(S(=O)(=O)NC(C)Cc2c[nH]c3ccccc23)cc1 (stereo unspecified)
72 | 0.91 | CC(C)Cc1ccc(-c2ccc(S(=O)(=O)NCCc3c[nH]c4ccccc34)cc2)cc1
73 | 0.11 | COc1ccc(-c2[nH]c3ccccc3c2CCNS(=O)(=O)c2ccc(C)cc2)cc1
74 | 0.076 | CN(C)CCN(C)C(=O)c1ccc(S(=O)(=O)NCCc2c(-c3cc4ccccc4o3)[nH]c3ccccc23)cc1
75 | 0.78 | CCCCCc1ccc(S(=O)(=O)NCCc2c[nH]c3ccc(-c4ccc[nH]4)cc23)cc1
76 | 0.028 | CCCCCc1ccc(S(=O)(=O)NCCc2c(-c3cc(OC)ccc3OC)[nH]c3ccccc23)cc1
77 | 0.011 | CCCCCc1ccc(S(=O)(=O)NCCc2c(-c3ccc(OCC)cc3)[nH]c3ccccc23)cc1
78 | 0.027 | COc1ccc(-c2[nH]c3ccccc3c2CCNS(=O)(=O)c2ccc(-c3ccccc3)cc2)cc1
79 | 24 | CCCCCc1ccc(S(=O)(=O)NCCc2c[nH]c3cc(C(=O)O)ccc23)cc1

Row | Structure (SMILES) | IC50 [µM]
80 | Cc1ccc(S(=O)(=O)NCCc2c[nH]c3ccccc23)cc1 | > 10
81 | CCc1ccc(S(=O)(=O)NCCc2c[nH]c3ccccc23)cc1 | > 10
